Reference: ChEMBL document CHEMBL3232712, “Antineoplastic agents. 595. Structural modifications of betulin and the X-ray crystal structure of an unusual betulin amine dimer” (2014)
Values after ≈ are worked out from the molar mass of the structure shown.

Columns and labels:
Assay type in all cases: functional
DU-145 = test: Cytotoxicity against human DU145 cells after 48 hrs by SRB assay; conditions: DU-145, 48 h
In short: (§1)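 Human tumour lines in RPMI1640 with 5% fetal bovine serum, trypsinized and counted by hemacytometer, seeded in 96-well plates and allowed 24 h before serial compound dilutions were added. After 48 h exposure, cells were fixed with trichloroacetic acid and stained with sulforhodamine B, and optical density was read. GI50 was taken as the concentration halving net protein increase.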

P388 = test: Cytotoxicity against mouse P388 cells after 48 hrs; conditions: P388, 48 h, read-out: ED50 (the source's name)
In short: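 Murine P388 leukemia cells, counted by Coulter counter, were grown 24 h in Fisher medium with 10% horse serum, then exposed 48 h to serial compound dilutions. Cell numbers were determined with a Coulter particle counter, and ED50 was calculated for growth inhibition.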

NCI-H460 = test: Cytotoxicity against human NCI-H460 cells after 48 hrs by SRB assay; conditions: NCI-H460, 48 h; in short: as §1
[1] = Cytotoxicity against human KM20L2 cells after 48 hrs by SRB assay; conditions: KM-20L2, 48 h; in short: as §1
[2] = Cytotoxicity against human BxPC3 cells after 48 hrs by SRB assay; conditions: BXPC-3, 48 h; in short: as §1
MCF7 = test: Cytotoxicity against human MCF7 cells after 48 hrs by SRB assay; conditions: MCF7, 48 h; in short: as §1
SF-268 = test: Cytotoxicity against human SF268 cells after 48 hrs by SRB assay; conditions: SF-268, 48 h; in short: as §1

Row | SMILES | GI50 (DU-145) [µg/mL] | EC50 (P388) [µg/mL] | GI50 (NCI-H460) [µg/mL] | GI50 [1] [µg/mL] | GI50 [2] [µg/mL] | GI50 (MCF7) [µg/mL] | GI50 (SF-268) [µg/mL]
1 | C=C(C)[C@@H]1CC[C@]2(COC(C)=O)CC[C@]3(C)[C@H](CC[C@@H]4[C@@]5(C)CCC(=O)C(C)(C)[C@@H]5CC[C@]43C)[C@@H]12 | > 10 | 0.12 (≈ 0.249 µM) | 5.2 (≈ 10.8 µM) | 12.7 (≈ 26.3 µM) | > 10 | 8 (≈ 16.6 µM) | 10.6 (≈ 22 µM)
2 | C=C(C)[C@@H]1CC[C@]2(COC(C)=O)CC[C@]3(C)[C@H](CC[C@@H]4[C@@]5(C)CC[C@H](O)C(C)(C)[C@@H]5CC[C@]43C)[C@@H]12 | 7.6 (≈ 15.7 µM) | 0.805 (≈ 1.66 µM) | 2.5 (≈ 5.16 µM) | 5 (≈ 10.3 µM) | 4.1 (≈ 8.46 µM) | 3 (≈ 6.19 µM) | 4 (≈ 8.25 µM)
3 | CC1(C)CC[C@]23CC[C@]4(C)[C@H](CC[C@@H]5[C@@]6(C)CC(Br)C(=O)C(C)(C)[C@@H]6CC[C@]54C)[C@H]2[C@H]1OC3 (some centres undefined) | 6.7 (≈ 12.9 µM) | – | 2.9 (≈ 5.58 µM) | 2.7 (≈ 5.2 µM) | 3.1 (≈ 5.97 µM) | 5 (≈ 9.62 µM) | 3.4 (≈ 6.54 µM)
4 | CC1(C)CC[C@]23CC[C@]4(C)[C@H](CC[C@@H]5[C@@]6(C)C=C(O)C(=O)C(C)(C)[C@@H]6CC[C@]54C)[C@H]2[C@H]1OC3 | 9.3 (≈ 20.5 µM) | – | 8.8 (≈ 19.4 µM) | 8 (≈ 17.6 µM) | > 10 | 7.1 (≈ 15.6 µM) | > 10
5 | C=C(C)[C@@H]1CC[C@]2(COC(C)=O)CC[C@]3(C)[C@H](CC[C@@H]4[C@@]5(C)C[C@@H](Br)C(=O)C(C)(C)[C@@H]5CC[C@]43C)[C@@H]12 | 9 (≈ 16 µM) | 0.725 (≈ 1.29 µM) | 12.8 (≈ 22.8 µM) | 9.6 (≈ 17.1 µM) | 3.1 (≈ 5.52 µM) | 4.1 (≈ 7.3 µM) | 10.1 (≈ 18 µM)
6 | C=C(C)[C@@H]1CC[C@]2(COC(C)=O)CC[C@]3(C)[C@H](CC[C@@H]4[C@@]5(C)C[C@H](Br)C(=O)C(C)(C)[C@@H]5CC[C@]43C)[C@@H]12 | 6.1 (≈ 10.9 µM) | > 10 | 2.8 (≈ 4.99 µM) | 4.4 (≈ 7.83 µM) | 3.4 (≈ 6.05 µM) | 3.2 (≈ 5.7 µM) | 3.4 (≈ 6.05 µM)
7 | C=C(C)[C@@H]1CC[C@]2(COC(C)=O)CC[C@]3(C)[C@H](CC[C@@H]4[C@@]5(C)CC(Br)(Br)C(=O)C(C)(C)[C@@H]5CC[C@]43C)[C@@H]12 | 3.8 (≈ 5.93 µM) | 0.391 (≈ 0.61 µM) | 4.4 (≈ 6.87 µM) | 4.2 (≈ 6.56 µM) | 1 (≈ 1.56 µM) | 2.5 (≈ 3.9 µM) | 4.4 (≈ 6.87 µM)
8 | C=C(C)[C@@H]1CC[C@]2(COC(C)=O)CC[C@]3(C)[C@H](CC[C@@H]4[C@@]5(C)CC(N=[N+]=[N-])C(=O)C(C)(C)[C@@H]5CC[C@]43C)[C@@H]12 (some centres undefined) | 5.7 (≈ 10.9 µM) | > 10 | 4.4 (≈ 8.4 µM) | 4.2 (≈ 8.02 µM) | 6.6 (≈ 12.6 µM) | 5 (≈ 9.55 µM) | > 10
9 | C=C(C)[C@@H]1CC[C@]2(COC(C)=O)CC[C@]3(C)[C@H](CC[C@@H]4[C@@]5(C)C=C(N)C(=O)C(C)(C)[C@@H]5CC[C@]43C)[C@@H]12 | > 10 | > 10 | > 10 | > 10 | 7.9 (≈ 15.9 µM) | > 10 | > 10
10 | C=C(C)[C@@H]1CC[C@]2(COC(C)=O)CC[C@]3(C)[C@H](CC[C@@H]4[C@@]5(C)C=C(NC6=C[C@]7(C)[C@H]8CC[C@@H]9[C@H]%10[C@H](C(=C)C)CC[C@]%10(COC(C)=O)CC[C@@]9(C)[C@]8(C)CC[C@H]7C(C)(C)C6=O)C(=O)C(C)(C)[C@@H]5CC[C@]43C)[C@@H]12 | > 10 | > 10 | > 10 | > 10 | > 10 | > 10 | > 10
11 | C=C(C)[C@@H]1CC[C@]2(COC(C)=O)CC[C@]3(C)[C@H](CC[C@@H]4[C@@]5(C)CC(=O)C(O)C(C)(C)[C@@H]5CC[C@]43C)[C@@H]12 (some centres undefined) | > 10 | > 10 | 8 (≈ 16 µM) | 5.9 (≈ 11.8 µM) | 9.1 (≈ 18.2 µM) | 5.8 (≈ 11.6 µM) | 6.1 (≈ 12.2 µM)
12 | C=C(C)[C@@H]1CC[C@]2(COC(C)=O)CC[C@]3(C)[C@H](CC[C@@H]4[C@@]5(C)CC6=NC(C)(C)N=C6C(C)(C)[C@@H]5CC[C@]43C)[C@@H]12 | > 10 | – | > 10 | > 10 | 14.5 (≈ 27.1 µM) | 11.2 (≈ 20.9 µM) | > 10
13 | C=C(C)[C@@H]1CC[C@]2(CO)CC[C@]3(C)[C@H](CC[C@@H]4[C@@]5(C)CC6=NC(C)(C)N=C6C(C)(C)[C@@H]5CC[C@]43C)[C@@H]12 | 5.8 (≈ 11.8 µM) | – | 2.8 (≈ 5.68 µM) | 4.9 (≈ 9.94 µM) | 1.9 (≈ 3.86 µM) | 2 (≈ 4.06 µM) | 6.9 (≈ 14 µM)
14 | CC1(C)CC[C@]23CC[C@]4(C)[C@H](CC[C@@H]5[C@@]6(C)CCC(=O)C(C)(C)[C@@H]6CC[C@]54C)[C@H]2[C@H]1OC3 | > 10 | – | > 10 | > 10 | > 10 | > 10 | > 10
15 | CC1(C)CC[C@]23CC[C@]4(C)[C@H](CC[C@@H]5[C@@]6(C)CC(N=[N+]=[N-])C(=O)C(C)(C)[C@@H]6CC[C@]54C)[C@H]2[C@H]1OC3 (some centres undefined) | 4.5 (≈ 9.34 µM) | – | 3.8 (≈ 7.89 µM) | 7.9 (≈ 16.4 µM) | 3.1 (≈ 6.44 µM) | 4.7 (≈ 9.76 µM) | 8.7 (≈ 18.1 µM)
16 | CC1(C)CC[C@]23CC[C@]4(C)[C@H](CC[C@@H]5[C@@]6(C)C=C(N)C(=O)C(C)(C)[C@@H]6CC[C@]54C)[C@H]2[C@H]1OC3 | > 10 | – | > 10 | > 10 | 10.8 (≈ 23.8 µM) | 11.2 (≈ 24.7 µM) | > 10
17 | CC1(C)CC[C@]23CC[C@]4(C)[C@H](CC[C@@H]5[C@@]6(C)C=C(NC7=C[C@]8(C)[C@H]9CC[C@@H]%10[C@H]%11[C@H]%12OC[C@@]%11(CCC%12(C)C)CC[C@@]%10(C)[C@]9(C)CC[C@H]8C(C)(C)C7=O)C(=O)C(C)(C)[C@@H]6CC[C@]54C)[C@H]2[C@H]1OC3 | > 10 | – | > 10 | > 10 | > 10 | > 10 | > 10
18 | C=C(C)[C@@H]1CC[C@]2(C(=O)OC)CC[C@]3(C)[C@H](CC[C@@H]4[C@@]5(C)CC(=O)CC(C)(C)[C@@H]5CC[C@]43C)[C@@H]12 | > 10 | > 10 | 13.1 (≈ 27.9 µM) | > 10 | 8.2 (≈ 17.5 µM) | 11.6 (≈ 24.7 µM) | > 10
19 | C=C(C)[C@@H]1CC[C@]2(C(=O)OC)CC[C@]3(C)[C@H](CC[C@@H]4[C@@]5(C)C=C(N6CCOCC6)C(=O)C(C)(C)[C@@H]5CC[C@]43C)[C@@H]12 | > 10 | – | 4.4 (≈ 7.97 µM) | > 10 | 3.9 (≈ 7.07 µM) | 6.1 (≈ 11.1 µM) | > 10
20 | C=C(C)[C@@H]1CC[C@]2(COC(C)=O)CC[C@]3(C)[C@H](CC[C@@H]4[C@@]5(C)CC[C@H](OC(C)=O)C(C)(C)[C@@H]5CC[C@]43C)[C@@H]12 [BETULIN DIACETATE] | > 10 | 0.806 | > 10 | > 10 | > 10 | > 10 | > 10
21 | C=C(C)[C@@H]1CC[C@]2(CO)CC[C@]3(C)[C@H](CC[C@@H]4[C@@]5(C)CC[C@H](O)C(C)(C)[C@@H]5CC[C@]43C)[C@@H]12 [BETULIN] | > 10 | – | 7.4 (≈ 16.7 µM) | > 10 | 9.3 (≈ 21 µM) | > 10 | > 10
22 | C=C(C)[C@@H]1CC[C@]2(C(=O)OC)CC[C@]3(C)[C@H](CC[C@@H]4[C@@]5(C)CCC(=O)C(C)(C)[C@@H]5CC[C@]43C)[C@@H]12 [METHYL BETULONATE] | 2.3 (≈ 4.91 µM) | > 10 | 2.3 (≈ 4.91 µM) | 2.2 (≈ 4.69 µM) | 2.4 (≈ 5.12 µM) | 2.7 (≈ 5.76 µM) | 2.7 (≈ 5.76 µM)
